# Measurements collected from several papers.
# Each line is one published result; the experiments were not run side by side.
Structure (SMILES),tested on,test,test system,conditions,measurement,result
O=[N+]([O-])c1cccc(-c2nc3ccccc3[nH]2)c1,human Rhabdomyosarcoma cell,"cell growth or viability, MTT",,48 h,IC50,50.3 µM
Cc1cc(Nc2ncc(Cl)c(Nc3ccccc3S(=O)(=O)C(C)C)n2)c(OC(C)C)cc1C1CCNCC1,NCI-H3122,"cell growth or viability, MTT",,"2 µg/mL, 72 h",inhibition,90.7%
O=C(O)c1cn(C2CC2)c2cc(N3CCNCC3)c(F)cc2c1=O,Serratia marcescens,microbial growth,DSM30121,,MIC,0.5 µg/mL
CCOc1ccc(-c2nc3ccccc3[nH]2)cc1,human Rhabdomyosarcoma cell,"cell growth or viability, MTT",,48 h,IC50,25.1 µM
CN(C)[C@@H]1C(O)=C(C(N)=O)C(=O)[C@@]2(O)C(O)=C3C(=O)c4c(O)c(-c5ccccc5)nc(Cl)c4C[C@H]3C[C@@H]12.Cl,Enterobacter cloacae,"microbial growth, broth dilution",ATCC13047,,MIC,> 32 µg/mL
C[C@@H](Oc1cc(-c2cnn(C3CCNCC3)c2)cnc1N)c1c(Cl)ccc(F)c1Cl,NCI-H3122,"cell growth or viability, MTT",,"1 µg/mL, 72 h",inhibition,77.5%
CN(C)c1ccc(O)c2c1C[C@H]1C[C@H]3[C@H](N(C)C)C(O)=C(C(N)=O)C(=O)[C@@]3(O)C(O)=C1C2=O,Enterobacter cloacae,"microbial growth, broth dilution",ATCC13047,,MIC,2 µg/mL
C/C=C(\C)c1cc(O)c(C)c(OC(=O)c2c(C)cc(O)c(Cl)c2O)c1,Enterococcus gallinarum,"microbial growth, broth dilution",GALLINARUM,,MIC,8 µg/mL
CC(=O)O[C@H]1C(=O)[C@@]2(C)[C@H]([C@H](OC(=O)c3ccccc3)[C@]3(O)C[C@H](OC(=O)[C@H](O)[C@@H](NC(=O)c4ccccc4)c4ccccc4)C(C)=C1C3(C)C)[C@]1(OC(C)=O)CO[C@@H]1C[C@@H]2O,human Rhabdomyosarcoma cell,"cell growth or viability, MTT",,48 h,IC50,6.13 µM
CC1(C)S[C@@H]2[C@H](NC(=O)[C@H](N)c3ccccc3)C(=O)N2[C@H]1C(=O)O,Enterococcus gallinarum,"microbial growth, broth dilution",GALLINARUM,,MIC,8 µg/mL
CN(C)[C@@H]1C(O)=C(C(N)=O)C(=O)[C@@]2(O)C(O)=C3C(=O)c4c(cnc(-c5ccccc5)c4O)C[C@H]3C[C@@H]12.Cl.Cl,Enterobacter cloacae,"microbial growth, broth dilution",ATCC13047,,MIC,> 32 µg/mL
